Measurements collected from several papers.
Protocols differ between the studies behind these lines. pEC50, pKi: −log10 of the molar value.
Target: Cannabinoid receptor 1 (CNR1, Homo sapiens, UniProt P21554)

SMILES | read-out | mode | technique | setting | quantity | result
CCCCC/C=C\C/C=C\C/C=C\C/C=C\CCCC(=O)NCCCl | ligand displacement | – | radioligand | cell membranes | pKi | 9.13
C=CCC(CC)(NC(=O)c1ccc(C2CC2)c(Cc2ccc(F)cc2)n1)C(=O)OCC (centres unmarked) | ligand displacement | – | radioligand | cell membranes | pKi | 8.54
C=C(C)[C@@H]1CCC(C)=C[C@H]1c1c(O)cc(CCC)cc1O | ligand displacement | – | radioligand | cell membranes | pKi | 6.30
C/C(N)=N\C(=N/S(=O)(=O)c1ccc(C(F)(F)F)cc1)N1C[C@H](c2ccccc2)C(c2ccc(Cl)cc2)=N1 | ligand displacement | – | radioligand | – | pKi | 8.92
CCCCCc1cc(O)c(C/C=C(\C)CCC=C(C)C)c(O)c1 | ligand displacement | – | radioligand | cell membranes | pKi | 5.51
CC1(C)C(C(=O)c2cn(CCCCCF)c3ccccc23)C1(C)C | GTPγS binding | agonist | radiometric | cell membranes | pEC50 | 6.80
CCOC(=O)C(CC)(CCCSCCOCCOCCNc1ccc([N+](=O)[O-])c2nonc12)NC(=O)c1ccc(C2CC2)c(Cc2ccc(F)cc2)n1 (racemic) | cAMP | agonist | – | – | pEC50 | 6.22
CC/C(=C(\c1ccc(O)cc1)c1ccc(OCCN(C)C)cc1)c1ccccc1 | cAMP | antagonist | – | – | Kb | 1600 nM
CCCCCc1cc2c(c(O)c1C(=O)O)C1C=C(C)CCC1C(C)(C)O2 (centres unmarked) | ligand displacement | – | radioligand | cell membranes | pKi | 5.89
CCOC(=O)[C@H](CSC)NC(=O)c1ccc(C2CC2)c(Cc2ccc(F)cc2)n1 | ligand displacement | – | radioligand | cell membranes | pKi | 7.72
CCCc1cc(O)c2c(c1)OC(C)(C)c1ccc(C)cc1-2 | ligand displacement | – | radioligand | cell membranes | pKi | 6.25
CC(C)C(NC(=O)c1nn(Cc2ccc(F)cc2)c2ccccc12)C(N)=O (centres unmarked) | calcium signal | agonist | – | – | pEC50 | 8.46
CCOC(=O)C(CCCOC)NC(=O)c1ccc(C2CC2)c(Cc2ccc(F)cc2)n1 (centres unmarked) | ligand displacement | – | radioligand | cell membranes | pKi | 7.00
Cc1ccc(OC(C)(C)C(=O)N[C@@H](C)[C@@H](Cc2ccc(OCCF)cc2)c2cccc(C#N)c2)nc1 | ligand displacement | – | radioligand | – | pKi | 10.00
